# Measurements published in ChEMBL document CHEMBL3588757, “Structure-based design, synthesis and biological testing of piperazine-linked bis-epipodophyllotoxin etoposide analogs” (Bioorg Med Chem, 2015).
# What was measured:
# Format in all cases: functional
# [1] = tested on: T47D; assay: Cytotoxicity against human T47D cells assessed as cell growth at 0.005 uM by SRB assay; conditions: read-out: Activity
# [2] = tested on: MDA-MB-468; assay: Cytotoxicity against human MDA-MB-468 cells assessed as cell growth at 0.005 uM by SRB assay; conditions: read-out: Activity
# [3] = tested on: A549; assay: Cytotoxicity against human A549/ATCC cells assessed as cell growth at 5 uM by SRB assay; conditions: read-out: Activity
# [4] = tested on: SF-295; assay: Cytotoxicity against human SF295 cells assessed as cell growth at 0.05 uM by SRB assay; conditions: read-out: Activity
# [5] = tested on: IGROV-1; assay: Cytotoxicity against human IGROV1 cells assessed as cell growth at 0.05 uM by SRB assay; conditions: read-out: Activity
# Summary of the method: (§1)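 Measured in the NCI-60 human tumour cell line panel using five-dose testing. Growth was recorded at each dose for each cell line, and a GI50 was derived for each line.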
# [6] = tested on: RXF 393; assay: Cytotoxicity against human RXF393 cells assessed as cell growth at 50 uM by SRB assay; conditions: read-out: Activity
# [7] = tested on: MDA-MB-435; assay: Cytotoxicity against human MDA-MB-435 cells by SRB assay
# Summary of the method: (§2)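 NCI-60 panel screen; 5-dose testing giving GI50 per cell line, plus a single 10 µM one-dose test. Method details not given beyond the NCI screen.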
# [8] = tested on: OVCAR-4; assay: Cytotoxicity against human OVCAR4 cells assessed as cell growth at 0.5 uM by SRB assay; conditions: read-out: Activity
# [9] = tested on: HOP-92; assay: Cytotoxicity against human HOP92 cells assessed as cell growth at 50 uM by SRB assay; conditions: read-out: Activity; summary of the method: as §1
# [10] = tested on: M14; assay: Cytotoxicity against human M14 cells assessed as cell growth at 5 uM by SRB assay; conditions: read-out: Activity
# [11] = tested on: KM12; assay: Cytotoxicity against human KM12 cells assessed as cell growth at 5 uM by SRB assay; conditions: read-out: Activity
# [12] = tested on: HCT-116; assay: Cytotoxicity against human HCT116 cells assessed as cell growth at 0.5 uM by SRB assay; conditions: read-out: Activity; summary of the method: as §1
# [13] = tested on: SR; assay: Cytotoxicity against human SR cells assessed as cell growth at 50 uM by SRB assay; conditions: read-out: Activity
# [14] = tested on: T47D; assay: Cytotoxicity against human T47D cells assessed as cell growth at 5 uM by SRB assay; conditions: read-out: Activity
# [15] = tested on: HCT-116; assay: Cytotoxicity against human HCT116 cells assessed as cell growth at 5 uM by SRB assay; conditions: read-out: Activity; summary of the method: as §1
# [16] = tested on: SW-620; assay: Cytotoxicity against human SW620 cells assessed as cell growth at 0.5 uM by SRB assay; conditions: read-out: Activity
# [17] = tested on: HL-60(TB); assay: Cytotoxicity against human HL-60(TB) cells by SRB assay; summary of the method: as §1
# [18] = tested on: SN12C; assay: Cytotoxicity against human SN12C cells assessed as cell growth at 5 uM by SRB assay; conditions: read-out: Activity
# [19] = tested on: NCI-H522; assay: Cytotoxicity against human NCI-H522 cells by SRB assay; summary of the method: as §2
# [20] = tested on: SK-OV-3; assay: Cytotoxicity against human SKOV3 cells assessed as cell growth at 5 uM by SRB assay; conditions: read-out: Activity
# [21] = tested on: T47D; assay: Cytotoxicity against human T47D cells assessed as cell growth at 0.05 uM by SRB assay; conditions: read-out: Activity
# [22] = tested on: CAKI-1; assay: Cytotoxicity against human Caki1 cells assessed as cell growth at 5 uM by SRB assay; conditions: read-out: Activity
# [23] = tested on: RPMI-8226; assay: Cytotoxicity against human RPMI8226 cells assessed as cell growth at 5 uM by SRB assay; conditions: read-out: Activity
# [24] = tested on: OVCAR-4; assay: Cytotoxicity against human OVCAR4 cells by SRB assay; conditions: read-out: GI50; summary of the method: as §2
# [25] = read-out: LC50 (the source's name)
# [26] = read-out: pLC50 (the source's name) (converted)
compound,measurement,setting,value
COc1cc([C@@H]2c3cc4c(cc3[C@@H](NC(=O)CN3CCN(CCCCCCCCCCN5CCN(CC(=O)N[C@@H]6c7cc8c(cc7[C@@H](c7cc(OC)c(O)c(OC)c7)[C@H]7C(=O)OC[C@@H]76)OCO8)CC5)CC3)[C@H]3COC(=O)[C@H]23)OCO4)cc(OC)c1O,growth at 0.005 µM,[1],94%
same,growth at 0.005 µM,[2],95%
same,growth at 5 µM,[3],-29%
same,growth at 0.05 µM,[4],88%
same,growth at 0.05 µM,[5],83%
same,growth at 50 µM,[6],-47%
same,GI50,[7]; read-out: GI50,295 nM
same,TGI,[7]; read-out: TGI,1230 nM
same,GI50,[7]; read-out: pGI50 (converted),295 nM
same,TGI,[7]; read-out: pTGI (converted),1230 nM
same,growth at 0.5 µM,[8],77%
same,growth at 50 µM,[9],-46%
same,growth at 5 µM,[10],-36%
same,growth at 5 µM,[11],-22%
same,growth at 0.5 µM,[12],78%
same,growth at 50 µM,[13],-12%
same,growth at 5 µM,[14],16%
same,growth at 5 µM,[15],-15%
same,growth at 0.5 µM,[16],46%
same,GI50,[17]; read-out: GI50,113 nM
same,CC50,[17]; [25],> 50000 nM
same,TGI,[17]; read-out: TGI,901 nM
same,GI50,[17]; read-out: pGI50 (converted),112 nM
same,CC50,[17]; [26],> 50100 nM
same,TGI,[17]; read-out: pTGI (converted),891 nM
same,growth at 5 µM,[18],3%
same,GI50,[19]; read-out: GI50,32 nM
same,CC50,[19]; [25],4380 nM
same,TGI,[19]; read-out: TGI,797 nM
same,GI50,[19]; read-out: pGI50 (converted),32.4 nM
same,CC50,[19]; [26],4370 nM
same,TGI,[19]; read-out: pTGI (converted),794 nM
same,growth at 5 µM,[20],4%
same,growth at 0.05 µM,[21],81%
same,growth at 5 µM,[22],28%
same,growth at 5 µM,[23],-15%
same,GI50,[24],911 nM
